Values belong to the molecule of their own block, whether it stands above or below them. *1 amine or outer side, *2 acyl side, *3 side chain or, on linkers, in order; H or OH if unused. Where a SMILES comes first, the peptide text is derived from it. [ ]: non-standard residue; d: D form. The star is where a group is joined. ξ: configuration not given here. LeuΨ(ξCHOHCH2)Val = CC(C)C[C@H](N[*:1])C(O)C[C@H](C(=O)[*:2])C(C)C; Boc = CC(C)(C)OC(=O)*; Piv = CC(C)(C)C(=O)*
What was measured:
Renin = molecular target: T1, Renin (Homo sapiens, UniProt P00797); experiment: In vitro inhibition of purified Human kidney renin (250 pg/mL) incubated with angiotensinogen at pH 7.2
T1 sequence (P00797 whole entry): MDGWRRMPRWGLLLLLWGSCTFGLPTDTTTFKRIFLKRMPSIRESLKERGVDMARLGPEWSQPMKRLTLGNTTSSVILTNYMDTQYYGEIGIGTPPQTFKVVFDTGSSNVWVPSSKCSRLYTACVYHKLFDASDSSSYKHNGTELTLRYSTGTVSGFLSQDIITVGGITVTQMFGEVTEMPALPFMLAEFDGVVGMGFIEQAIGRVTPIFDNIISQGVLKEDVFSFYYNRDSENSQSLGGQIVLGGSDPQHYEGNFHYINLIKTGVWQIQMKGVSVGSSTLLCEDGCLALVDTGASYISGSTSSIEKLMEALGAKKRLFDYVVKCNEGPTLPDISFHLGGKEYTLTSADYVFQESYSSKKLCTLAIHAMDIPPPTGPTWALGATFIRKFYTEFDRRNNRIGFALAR
How it was run: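 Purified human kidney renin at 250 pg/mL, incubated at 37 °C with human angiotensinogen at pH 7.2.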

Monkey [1] = experiment: Reduction of blood pressure measured 120 min after administration of compound(dose 0.1 mg/kg, iv); format: functional
How it was run: (§1)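 Salt-depleted marmosets given a single intravenous or oral dose. Blood pressure change recorded in mmHg at 30, 60 and 120 min after dosing.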

Monkey [2] = experiment: Reduction of blood pressure measured 120 min after administration of compound(dose 3 mg/kg, po); format: functional; how it was run: as §1
Cathepsin D = molecular target: T2, Cathepsin D (Bos taurus, UniProt P80209); experiment: In vitro inhibition of bovine cathepsin D
T2 sequence (P80209 whole entry): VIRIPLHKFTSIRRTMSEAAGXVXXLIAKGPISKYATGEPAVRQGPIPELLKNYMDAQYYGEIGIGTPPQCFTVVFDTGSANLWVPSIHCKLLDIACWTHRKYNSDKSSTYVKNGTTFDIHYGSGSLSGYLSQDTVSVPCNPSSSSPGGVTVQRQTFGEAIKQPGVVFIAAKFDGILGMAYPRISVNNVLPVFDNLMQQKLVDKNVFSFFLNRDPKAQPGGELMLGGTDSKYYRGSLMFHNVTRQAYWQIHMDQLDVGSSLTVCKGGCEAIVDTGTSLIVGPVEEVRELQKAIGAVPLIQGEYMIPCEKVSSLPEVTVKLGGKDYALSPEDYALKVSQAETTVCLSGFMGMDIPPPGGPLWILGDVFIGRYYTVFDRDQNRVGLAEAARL

Monkey [3] = experiment: Reduction of blood pressure measured 120 min after administration of compound(dose 1 mg/kg, p.o.); format: functional; details: route oral; how it was run: as §1
Monkey [4] = experiment: Reduction of blood pressure measured 120 min after administration of compound(dose 10 mg/kg, po); format: functional; how it was run: as §1
Monkey [5] = experiment: Reduction of blood pressure measured 60 min after administration of compound(dose 1 mg/kg, p.o.); format: functional; details: route oral; how it was run: as §1
Monkey [6] = experiment: Reduction of blood pressure measured 30 min after administration of compound(dose 10mg/kg, po); format: functional; how it was run: as §1
Monkey [7] = experiment: Reduction of blood pressure measured 120 min after administration of compound(dose 1 mg/kg, iv); format: functional; how it was run: as §1
Monkey [8] = experiment: Reduction of blood pressure measured 60 min after administration of compound(dose 0.1 mg/kg, iv); format: functional; how it was run: as §1
Monkey [9] = experiment: Reduction of blood pressure measured 30 min after administration of compound(dose 1 mg/kg, p.o.); format: functional; details: route oral; how it was run: as §1
Monkey [10] = experiment: Reduction of blood pressure measured 60 min after administration of compound(dose 1 mg/kg, iv); format: functional; how it was run: as §1
Monkey [11] = experiment: Reduction of blood pressure measured 60 min after administration of compound(dose 3 mg/kg, po); format: functional; how it was run: as §1
Monkey [12] = experiment: Reduction of blood pressure measured 30 min after administration of compound(dose 1 mg/kg, iv); format: functional; how it was run: as §1
Monkey [13] = experiment: Reduction of blood pressure measured 30 min after administration of compound(dose 3mg/kg, po); format: functional; how it was run: as §1
Monkey [14] = experiment: Reduction of blood pressure measured 60 min after administration of compound(dose 10mg/kg, po); format: functional; how it was run: as §1
Monkey [15] = experiment: Reduction of blood pressure measured 30 min after administration of compound(dose 0.1 mg/kg, iv); format: functional; how it was run: as §1

SMILES: CCCCNC(=O)[C@@H](CC(O)[C@H](CC(C)C)NC(=O)[C@H](Cc1cnc[nH]1)NC(=O)C(C)(OC(=O)C(C)(C)C)c1ccccc1)C(C)C (stereo not given in full)
IC50 (Renin): 20 nM

SMILES: CC[C@H](C)[C@H](NC(=O)[C@@H](CC(O)[C@H](CC(C)C)NC(=O)[C@H](Cc1cnc[nH]1)NC(=O)C(C)(OC(=O)C(C)(C)C)c1ccccc1)C(C)C)C(=O)N[C@@H](Cc1cnc[nH]1)C(N)=O (stereo not given in full)
IC50 (Renin): 20 nM

SMILES: CC[C@H](C)[C@H](NC(=O)[C@@H](CC(O)[C@H](CC(C)C)NC(=O)[C@H](Cc1cnc[nH]1)NC(=O)[C@H](Cc1ccccc1)NC(=O)OC(C)(C)C)C(C)C)C(=O)N[C@@H](Cc1cnc[nH]1)C(N)=O (stereo not given in full) (Boc-FH[LeuΨ(ξCHOHCH2)Val]IH-NH2)
IC50 (Renin): 15 nM

SMILES: CC[C@H](C)[C@H](NC(=O)[C@@H](CC(O)[C@H](CC(C)C)NC(=O)[C@H](Cc1c[nH]cn1)NC(=O)[C@H](Cc1ccccc1)NC(=O)C(C)(C)C)C(C)C)C(=O)N[C@@H](Cc1c[nH]cn1)C(N)=O (stereo not given in full) (Piv-FH[LeuΨ(ξCHOHCH2)Val]IH-NH2)
IC50 (Renin): 20 nM

SMILES: CCCCNC(=O)[C@@H](CC(O)[C@H](CC1CCCCC1)NC(=O)[C@H](Cc1c[nH]cn1)NC(=O)C(Cc1ccccc1)CS(=O)(=O)C(C)(C)C)C(C)C (stereo in doubt; 8i)
Delta blood pressure (Monkey [1]): -1 mmHg
Delta blood pressure (Monkey [2]): -8 mmHg
IC50 (Cathepsin D): 3200 nM
Delta blood pressure (Monkey [3]): -6 mmHg
Delta blood pressure (Monkey [4]): -23 mmHg
Delta blood pressure (Monkey [5]): -5 mmHg
Delta blood pressure (Monkey [6]): -18 mmHg
Delta blood pressure (Monkey [7]): -12 mmHg
Delta blood pressure (Monkey [8]): -5 mmHg
Delta blood pressure (Monkey [9]): 0 mmHg
Delta blood pressure (Monkey [10]): -13 mmHg
Delta blood pressure (Monkey [11]): -10 mmHg
Delta blood pressure (Monkey [12]): -17 mmHg
Delta blood pressure (Monkey [13]): -6 mmHg
Delta blood pressure (Monkey [14]): -23 mmHg
Delta blood pressure (Monkey [15]): -13 mmHg

Further molecules by falling IC50 (Renin), results first:

IC50 (Renin): 7 nM
SMILES: CCCCNC(=O)[C@@H](CC(O)[C@H](CC1CCCCC1)NC(=O)[C@H](Cc1c[nH]cn1)NC(=O)C(C)(OC(=O)C(C)(C)C)c1ccccc1)C(C)C (stereo not given in full)

IC50 (Renin): 6 nM
SMILES: CCCCNC(=O)[C@@H](CC(O)[C@H](CC1CCCCC1)NC(=O)[C@H](Cc1c[nH]cn1)NC(=O)C(CC(=O)C(C)(C)C)Cc1ccccc1)C(C)C (stereo not given in full)

IC50 (Renin): 4 nM
SMILES: CCCCNC(=O)[C@@H](CC(O)[C@H](CC1CCCCC1)NC(=O)[C@H](Cc1cnc[nH]1)NC(=O)C(Cc1ccccc1)CP(=O)(OCC)OCC)C(C)C (stereo not given in full)

IC50 (Renin): 4 nM
SMILES: CCCCNC(=O)[C@@H](CC(O)[C@H](CC1CCCCC1)NC(=O)[C@H](Cc1cnc[nH]1)NC(=O)[C@@H](CSC(C)(C)C)Cc1ccccc1)C(C)C (stereo not given in full)

IC50 (Renin): 2 nM
SMILES: CCCCNC(=O)[C@@H](CC(O)[C@H](CC1CCCCC1)NC(=O)[C@H](Cc1c[nH]cn1)NC(=O)[C@H](Cc1ccccc1)C[S+]([O-])C(C)(C)C)C(C)C (stereo not given in full)

Source: ChEMBL document CHEMBL1124210, “Synthesis and biological activity of some transition-state inhibitors of human renin” (J Med Chem, 1988)
